Data: PubChem BioAssay AID651708 (Sanford-Burnham Center for Chemical Genomics, 2012)
Several values for one entry are separate records, joined by “and”; a condition that tells them apart may be missing. Equal entries are not always repeated. Activity calls are given as the source filed them.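 The calls were made as follows: active = compound with IC50 above 30 µM at both the APJ and CCR6 off-target receptors, and at most 10 µM at CXCR6; inactive = the rest.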

Key:
Assay in all cases: antagonism across CCR6, APJ and CXCR6 receptors, profiling panel, selectivity assay for CXCR6 antagonist project, cell-based, CHO-K1 PathHunter beta-arrestin, luminescence, set 3 (AID 651708)
[1] = biological target: C-C chemokine receptor type 6 (Homo sapiens) (UniProt P51684); details: antagonist mode
Sequence of C-C chemokine receptor type 6 (Homo sapiens) (P51684 whole entry, looked up): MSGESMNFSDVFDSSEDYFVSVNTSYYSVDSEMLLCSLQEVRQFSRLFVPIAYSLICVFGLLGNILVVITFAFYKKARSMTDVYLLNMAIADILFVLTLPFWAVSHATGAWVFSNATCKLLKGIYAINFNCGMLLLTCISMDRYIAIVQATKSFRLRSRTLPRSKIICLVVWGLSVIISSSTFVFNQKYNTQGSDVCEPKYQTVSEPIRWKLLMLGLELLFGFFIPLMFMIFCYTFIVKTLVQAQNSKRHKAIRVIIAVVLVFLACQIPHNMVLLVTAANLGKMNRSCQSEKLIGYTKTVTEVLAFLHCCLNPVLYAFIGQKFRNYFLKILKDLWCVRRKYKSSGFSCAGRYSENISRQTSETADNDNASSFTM
In short: (§1)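 System: CHO-K1 PathHunter β-arrestin cell lines for APJ, CCR6 or CXCR6. Reagent: APJ 10 nM Apelin-13, CCR6 14 nM CCL20, CXCR6 CXCL16. Detection: β-arrestin recruitment luminescence.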

[2] = biological target: Apelin receptor (Homo sapiens) (UniProt P35414); details: antagonist mode, APJ
Sequence of Apelin receptor (Homo sapiens) (P35414 whole entry, looked up): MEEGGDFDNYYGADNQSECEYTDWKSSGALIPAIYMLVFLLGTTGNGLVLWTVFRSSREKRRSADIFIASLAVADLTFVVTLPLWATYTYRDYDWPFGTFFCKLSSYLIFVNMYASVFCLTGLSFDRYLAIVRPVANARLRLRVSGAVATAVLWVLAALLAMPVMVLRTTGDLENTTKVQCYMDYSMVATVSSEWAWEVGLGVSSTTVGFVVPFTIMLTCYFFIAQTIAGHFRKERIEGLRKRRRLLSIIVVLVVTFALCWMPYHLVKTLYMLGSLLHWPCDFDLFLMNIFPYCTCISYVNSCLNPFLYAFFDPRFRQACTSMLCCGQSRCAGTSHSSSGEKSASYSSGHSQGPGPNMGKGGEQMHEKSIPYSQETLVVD
In short: as §1

[3] = biological target: C-X-C chemokine receptor type 6 (Homo sapiens) (UniProt O00574); details: antagonist mode
Sequence of C-X-C chemokine receptor type 6 (Homo sapiens) (O00574 whole entry, looked up): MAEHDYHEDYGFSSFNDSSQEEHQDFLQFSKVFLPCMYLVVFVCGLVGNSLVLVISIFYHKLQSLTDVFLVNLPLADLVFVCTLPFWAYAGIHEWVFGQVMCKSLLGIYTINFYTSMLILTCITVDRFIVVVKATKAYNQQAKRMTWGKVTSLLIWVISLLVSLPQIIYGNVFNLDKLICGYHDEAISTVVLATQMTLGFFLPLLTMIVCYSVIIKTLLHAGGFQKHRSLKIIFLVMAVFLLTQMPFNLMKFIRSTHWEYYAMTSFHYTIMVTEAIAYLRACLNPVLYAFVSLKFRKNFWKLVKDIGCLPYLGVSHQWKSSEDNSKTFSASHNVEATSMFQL
In short: as §1

SMILES | IC50 ([1]; CCR6, mean of runs) | IC50 ([1]; CCR6, run 1) [µM] | IC50 ([1]; CCR6, run 2) [µM] | IC50 ([2]; run 1) [µM] | IC50 ([2]; run 2) [µM] | IC50 ([3]; CXCR6, mean of runs) | IC50 ([3]; CXCR6, run 1) | IC50 ([3]; CXCR6, run 2) | IC50 ([2]; mean of runs)
COc1ccc(NC(=O)CN2C3CCCC2CC(NC(=O)c2ccc(OC)c(OC)c2)C3)cc1 (stereo not given) | > 79 µM (inactive) | > 79 | > 79 | > 79 | 0.307 | > 79 µM (inactive) | > 79 µM | > 79 µM | –
O=C(CN1C2CCCC1CC(NC(=O)c1ccc3c(c1)OCO3)C2)Nc1ccccc1 (stereo not given) | > 79 µM (inactive) | > 79 | > 79 | > 79 | > 79 | > 79 µM (inactive) | > 79 µM | > 79 µM | > 79 µM (inactive)
COc1ccc(C(=O)NC2CC3CCCC(C2)N3CC(=O)Nc2ccccc2)cc1OC (stereo not given) | > 79 µM (inactive) | > 79 | > 79 | > 79 | > 79 | > 79 µM (inactive) | > 79 µM | > 79 µM | > 79 µM (inactive)
COc1ccc(CN2C3CCCC2CC(NC(=O)c2cc(OC)c(OC)c(OC)c2)C3)cc1 (stereo not given) | > 79 µM (inactive) | > 79 | > 79 | 10.1 | 24.2 | > 79 µM (inactive) | > 79 µM | > 79 µM | 17.1 µM
COc1cc(C(=O)NC2CC3CCCC(C2)N3CC(=O)Nc2ccc(F)cc2)cc(OC)c1OC (stereo not given) | > 79 µM (inactive) | > 79 | > 79 | > 79 | > 79 | 3.51 µM | 3.08 µM | 3.95 µM | > 79 µM (inactive)
COc1ccc(C(=O)NC2CC3CCCC(C2)N3CC(=O)Nc2ccc(F)cc2)cc1OC (stereo not given) | > 79 µM (inactive) | > 79 | > 79 | > 79 | > 79 | > 79 µM (inactive) | > 79 µM | > 79 µM | > 79 µM (inactive)
O=C(CN1C2CCCC1CC(NC(=O)c1ccc3c(c1)OCO3)C2)Nc1ccc(Cl)cc1 (stereo not given) | > 79 µM (inactive) | > 79 | > 79 | > 79 | 36.9 | > 79 µM (inactive) | > 79 µM | > 79 µM | –
COc1ccccc1NC(=O)CN1C2CCCC1CC(NC(=O)c1cc(OC)c(OC)c(OC)c1)C2 (stereo not given) | > 79 µM (inactive) | > 79 | > 79 | > 79 | 25.4 | 1.95 µM | 1.81 µM | 2.09 µM | –
COc1ccc(C(=O)NC2CC3CCCC(C2)N3CC(=O)Nc2ccccc2)cc1 (stereo not given) | > 79 µM (inactive) | > 79 | > 79 | > 79 | > 79 | > 79 µM (inactive) | > 79 µM | > 79 µM | > 79 µM (inactive)
COc1ccc(C(=O)NC2CC3CCCC(C2)N3CC(=O)Nc2ccc(F)cc2)cc1 (stereo not given) | > 79 µM (inactive) | > 79 | > 79 | > 79 | > 79 | > 79 µM (inactive) | > 79 µM | > 79 µM | > 79 µM (inactive)
COc1cccc(C(=O)NC2CC3CCCC(C2)N3CC(=O)Nc2ccccc2)c1 (stereo not given) | > 79 µM (inactive) | > 79 | > 79 | > 79 | > 79 | > 79 µM (inactive) | > 79 µM | > 79 µM | > 79 µM (inactive)
COc1cc(C(=O)NC2CC3CCCC(C2)N3CC(=O)Nc2ccccc2)cc(OC)c1OC (stereo not given) | > 79 µM (inactive) | > 79 | > 79 | > 79 | > 79 | 4.78 µM and 4.75 µM | 4.48 µM and 4.08 µM | 5.09 µM and 5.43 µM | > 79 µM (inactive)
COc1ccc(NC(=O)CN2C3CCCC2CC(NC(=O)c2ccc4c(c2)OCO4)C3)cc1 (stereo not given) | > 79 µM (inactive) | > 79 | > 79 | > 79 | > 79 | > 79 µM (inactive) | > 79 µM | > 79 µM | > 79 µM (inactive)
COc1cc(OC)cc(C(=O)NC2CC3CCCC(C2)N3CC(=O)Nc2ccccc2)c1 (stereo not given) | > 79 µM (inactive) | > 79 | > 79 | > 79 | 11.2 | > 79 µM (inactive) | > 79 µM | > 79 µM | –
COc1ccc(NC(=O)CN2C3CCCC2CC(NC(=O)c2cc(OC)c(OC)c(OC)c2)C3)cc1 (stereo not given) | > 79 µM (inactive) | > 79 | > 79 | > 79 | > 79 | inactive | 12.4 µM | 26.4 µM | > 79 µM (inactive)
COc1ccc(C(=O)NC2CC3CCCC(C2)N3CC(=O)Nc2ccc(C)cc2)cc1OC (stereo not given) | > 79 µM (inactive) | > 79 | > 79 | > 79 | > 79 | > 79 µM (inactive) | > 79 µM | > 79 µM | > 79 µM (inactive)
COc1ccc(NC(=O)CN2C3CCCC2CC(NC(=O)c2ccc(OC)cc2)C3)cc1 (stereo not given) | > 79 µM (inactive) | > 79 | > 79 | > 79 | 4.23 | > 79 µM (inactive) | > 79 µM | > 79 µM | –
COc1cc(OC)cc(C(=O)NC2CC3CCCC(C2)N3CC(=O)Nc2ccc(F)cc2)c1 (stereo not given) | > 79 µM (inactive) | > 79 | > 79 | > 79 | > 79 | > 79 µM (inactive) | > 79 µM | > 79 µM | > 79 µM (inactive)
O=C(CN1C2CCCC1CC(NC(=O)c1ccccc1)C2)Nc1ccccc1 (stereo not given) | > 79 µM (inactive) | > 79 | > 79 | > 79 | > 79 | > 79 µM (inactive) | > 79 µM | > 79 µM | > 79 µM (inactive)
COc1ccc(C(=O)NC2CC3CCCC(C2)N3CC(=O)Nc2ccc(C)cc2)cc1 (stereo not given) | > 79 µM (inactive) | > 79 | > 79 | > 79 | > 79 | > 79 µM (inactive) | > 79 µM | > 79 µM | > 79 µM (inactive)
COc1cc(OC)cc(C(=O)NC2CC3CCCC(C2)N3CC(=O)Nc2ccc(C)cc2)c1 (stereo not given) | > 79 µM (inactive) | > 79 | > 79 | > 79 | > 79 | > 79 µM (inactive) | > 79 µM | > 79 µM | > 79 µM (inactive)
COc1ccc(NC(=O)CN2C3CCCC2CC(NC(=O)c2cc(OC)cc(OC)c2)C3)cc1 (stereo not given) | > 79 µM (inactive) | > 79 | > 79 | > 79 | > 79 | > 79 µM (inactive) | > 79 µM | > 79 µM | > 79 µM (inactive)
COc1ccc(C(=O)NC2CC3CCCC(C2)N3CC(=O)Nc2ccc(Cl)cc2)cc1 (stereo not given) | > 79 µM (inactive) | > 79 | > 79 | > 79 | > 79 | > 79 µM (inactive) | > 79 µM | > 79 µM | > 79 µM (inactive)
COc1ccc(C(=O)NC2CC3CCCC(C2)N3CC(=O)Nc2ccc(Cl)cc2)cc1OC (stereo not given) | > 79 µM (inactive) | > 79 | > 79 | > 79 | > 79 | > 79 µM (inactive) | > 79 µM | > 79 µM | > 79 µM (inactive)
COc1cccc(C(=O)NC2CC3CCCC(C2)N3CC(=O)Nc2ccc(F)cc2)c1 (stereo not given) | > 79 µM (inactive) | > 79 | > 79 | > 79 | > 79 | > 79 µM (inactive) | > 79 µM | > 79 µM | > 79 µM (inactive)
COc1ccc(NC(=O)CN2C3CCCC2CC(NC(=O)c2cccc(OC)c2)C3)cc1 (stereo not given) | > 79 µM (inactive) | > 79 | > 79 | > 79 | > 79 | > 79 µM (inactive) | > 79 µM | > 79 µM | > 79 µM (inactive)
COc1cc(OC)cc(C(=O)NC2CC3CCCC(C2)N3CC(=O)Nc2ccc(Cl)cc2)c1 (stereo not given) | > 79 µM (inactive) | > 79 | > 79 | > 79 | > 79 | > 79 µM (inactive) | > 79 µM | > 79 µM | > 79 µM (inactive)
COc1cccc(C(=O)NC2CC3CCCC(C2)N3CC(=O)Nc2ccc(Cl)cc2)c1 (stereo not given) | > 79 µM (inactive) | > 79 | > 79 | > 79 | > 79 | > 79 µM (inactive) | > 79 µM | > 79 µM | > 79 µM (inactive)
COc1cc(C(=O)NC2CC3CCCC(C2)N3CC(=O)Nc2ccc(Cl)cc2)cc(OC)c1OC (stereo not given) | > 79 µM (inactive) | > 79 | > 79 | > 79 | 52.7 | 1.46 µM | 1.27 µM | 1.65 µM | –
